Laboratory results as given in ChEMBL document CHEMBL1143123, “Novel analogs of D-e-MAPP and B13. Part 2: signature effects on bioactive sphingolipids” (2008).
Activity calls are given as the source filed them. The rule behind the calls is not given here.

Legend:
MCF7 [1] = assay: Increase in endogenous C14-ceramide level in human MCF7 cells at 1 uM after 24 hrs; type: functional, cell-based
How it was run: (§1)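 MCF7 cells grown in RPMI 1640 with 10% FCS at 37 °C, 5% CO2. Seeded at ~50% density (1×10^6 cells), treated 24 h later with compounds in ethanol (0.1% final); controls got ethanol only. Cells washed in cold PBS and lipids extracted. Cer species and Sph quantified by HPLC-MS/MS (MRM, positive ion) against internal standards and calibration curves. Values given as pmol/nmol phospholipid and compared with ethanol controls.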

MCF7 [2] = assay: Increase in endogenous C16-ceramide level in human MCF7 cells at 1 uM after 24 hrs; type: functional, cell-based; how it was run: as §1
MCF7 [3] = assay: Increase in endogenous C18-ceramide level in human MCF7 cells at 1 uM after 24 hrs; type: functional, cell-based; how it was run: as §1
MCF7 [4] = assay: Increase in endogenous C16-ceramide level in human MCF7 cells at 10 uM after 2.5 hrs; type: functional; how it was run: as §1
MCF7 [5] = assay: Increase in endogenous C18-ceramide level in human MCF7 cells at 10 uM after 2.5 hrs; type: functional; how it was run: as §1
MCF7 [6] = assay: Inhibition of endogenous sphingosine level in human MCF7 cells at 10 uM after 2.5 hrs; type: functional, cell-based
How it was run: (§2)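 MCF7 cells grown in RPMI 1640 with 10% FCS at 37 °C in 5% CO2. Seeded near 50% density and treated 24 h later with compound in ethanol (0.1% final); controls got ethanol alone. Cells washed in cold PBS and extracted. Cer species, Sph and S1P measured by HPLC-MS/MS (C8 column, positive-ion MRM) against internal standards and calibration curves. Results given as pmol/nmol phospholipid phosphate, relative to ethanol controls.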

MCF7 [7] = assay: Decrease in endogenous sphingosine level in human MCF7 cells at 10 uM within 5 mins; type: functional; set-up: scale not given: the % may be the effect or the level left; how it was run: as §1
MCF7 [8] = assay: Inhibition of acid ceramidase in human MCF7 cells assessed as enzyme degradation at 10 uM after 5 hrs; type: cell-based
MCF7 [9] = assay: Increase in endogenous C18-ceramide level in human MCF7 cells at 10 uM after 5 mins; type: functional, cell-based; how it was run: as §1
MCF7 [10] = assay: Increase in endogenous C14-ceramide level in human MCF7 cells at 10 uM after 5 mins; type: functional, cell-based; how it was run: as §1
MCF7 [11] = assay: Increase in endogenous C16-ceramide level in human MCF7 cells at 10 uM after 5 mins; type: functional, cell-based; how it was run: as §1
MCF7 [12] = assay: Increase in endogenous C24-ceramide level in human MCF7 cells at 10 uM after 5 mins; type: functional, cell-based; how it was run: as §1
MCF7 [13] = assay: Increase in endogenous C24:1-ceramide level in human MCF7 cells at 10 uM after 5 mins; type: functional, cell-based; how it was run: as §2
MCF7 [14] = assay: Increase in endogenous ceramide level in human MCF7 cells at 1 uM after 24 hrs; type: functional; how it was run: as §2
MCF7 [15] = assay: Decrease in endogenous sphingosine level in human MCF7 cells at 1 uM after 24 hrs; type: functional; set-up: scale not given: the % may be the effect or the level left; how it was run: as §1
MCF7 [16] = assay: Increase in endogenous C14-ceramide level in human MCF7 cells at 10 uM after 2.5 hrs; type: functional; how it was run: as §1
MCF7 [17] = assay: Decrease in endogenous ceramide level in human MCF7 cells at 10 uM after 24 hrs; type: functional; set-up: scale not given: the % may be the effect or the level left; how it was run: as §1
MCF7 [18] = assay: Decrease in endogenous sphingosine level in human MCF7 cells at 50 uM after 24 hrs; type: functional; set-up: scale not given: the % may be the effect or the level left; how it was run: as §1
MCF7 [19] = assay: Increase in endogenous ceramide level in human MCF7 cells at 50 uM after 24 hrs; type: functional; how it was run: as §2
MCF7 [20] = assay: Decrease in endogenous C24-ceramide level in human MCF7 cells upto 20 uM after 24 hrs; type: functional; set-up: scale not given: the % may be the effect or the level left; how it was run: as §1
MCF7 [21] = assay: Decrease in endogenous C24:1-ceramide level in human MCF7 cells upto 20 uM after 24 hrs; type: functional; set-up: scale not given: the % may be the effect or the level left; how it was run: as §1
MCF7 [22] = assay: Increase in endogenous C24:1-ceramide level in human MCF7 cells at >30 uM after 24 hrs; type: functional, cell-based; how it was run: as §2
MCF7 [23] = assay: Increase in endogenous C16-ceramide level in human MCF7 cells at >25 uM after 24 hrs; type: functional, cell-based; how it was run: as §1
MCF7 [24] = assay: Decrease in endogenous sphingosine level in human MCF7 cells at 20 uM after 24 hrs; type: functional, cell-based; how it was run: as §1
MCF7 [25] = assay: Increase in endogenous C16-ceramide level in human MCF7 cells at 10 uM within 30 mins; type: functional, cell-based; how it was run: as §1
MCF7 [26] = assay: Increase in endogenous C24-ceramide level in human MCF7 cells at 10 uM within 30 mins; type: functional, cell-based; how it was run: as §2
MCF7 [27] = assay: Increase in endogenous C24:1-ceramide level in human MCF7 cells at 10 uM within 30 mins; type: functional, cell-based; how it was run: as §2
MCF7 [28] = assay: Increase in endogenous C24-ceramide level in human MCF7 cells at 10 uM upto 2.5 hrs; type: functional, cell-based; how it was run: as §1
MCF7 [29] = assay: Decrease in endogenous sphingosine level in human MCF7 cells at 10 uM upto 2.5 hrs; type: functional, cell-based; how it was run: as §1
MCF7 [30] = assay: Decrease in endogenous C24:1-ceramide level in human MCF7 cells at 10 uM upto 2.5 hrs; type: functional, cell-based; how it was run: as §1
MCF7 [31] = assay: Decrease in endogenous C16-ceramide level in human MCF7 cells at 10 uM after 18 hrs; type: functional, cell-based; how it was run: as §1
MCF7 [32] = assay: Decrease in endogenous C24-ceramide level in human MCF7 cells at 10 uM after 18 hrs; type: functional, cell-based; how it was run: as §1
MCF7 [33] = assay: Growth inhibition of human MCF7 cells after 48 hrs; type: functional, cell-based
MCF7 [34] = assay: Increase in endogenous sphingosine level in human MCF7 cells at 10 uM within 30 mins; type: functional; how it was run: as §2
MCF7 [35] = assay: Decrease in endogenous sphingosine level in human MCF7 cells at 5 uM after 24 hrs; set-up: scale not given: the % may be the effect or the level left
MCF7 [36] = assay: Increase in endogenous C24:1-ceramide level in human MCF7 cells at 50 uM after 24 hrs; type: functional; how it was run: as §2
MCF7 [37] = assay: Increase in endogenous ceramide level in human MCF7 cells at more than 5 uM after 24 hrs; type: functional, cell-based; how it was run: as §2
MCF7 [38] = assay: Decrease in endogenous C24-ceramide level in human MCF7 cells at 10 uM after 24 hrs; type: functional; set-up: scale not given: the % may be the effect or the level left; how it was run: as §1
MCF7 [39] = assay: Increase in endogenous C16-ceramide level in human MCF7 cells at 50 uM after 24 hrs; type: functional; how it was run: as §1
MCF7 [40] = assay: Increase in endogenous C16-ceramide level in human MCF7 cells at 10 uM after 1 to 2.5 hrs; type: functional; how it was run: as §1
MCF7 [41] = assay: Increase in endogenous C24-ceramide level in human MCF7 cells at 50 uM after 24 hrs; type: functional; how it was run: as §2
MCF7 [42] = assay: Decrease in endogenous C24:1-ceramide level in human MCF7 cells at 10 uM; set-up: scale not given: the % may be the effect or the level left
MCF7 [43] = assay: Increase in endogenous ceramide level in human MCF7 cells at 10 to 50 uM after 24 hrs; type: functional, cell-based; how it was run: as §2
MCF7 [44] = assay: Decrease in endogenous sphingosine level in human MCF7 cells at 10-50 uM after 24 hrs; type: functional, cell-based; how it was run: as §1
MCF7 [45] = assay: Decrease in endogenous C16-ceramide level in human MCF7 cells upto 5 uM after 24 hrs; type: functional, cell-based; how it was run: as §1
MCF7 [46] = assay: Decrease in endogenous C24-ceramide level in human MCF7 cells upto 5 uM after 24 hrs; type: functional, cell-based; how it was run: as §1
MCF7 [47] = assay: Decrease in endogenous sphingosine level in human MCF7 cells upto 5 uM after 24 hrs; type: functional, cell-based; how it was run: as §1
MCF7 [48] = assay: Increase in endogenous C24:1-ceramide level in human MCF7 cells upto 5 uM after 24 hrs; type: functional, cell-based; how it was run: as §2
MCF7 [49] = assay: Decrease in endogenous sphingosine level in human MCF7 cells upto 50 uM after 24 hrs; type: functional, cell-based; how it was run: as §1
MCF7 [50] = assay: Decrease in endogenous C16-ceramide level in human MCF7 cells at 10 uM after 24 hrs; type: functional; set-up: scale not given: the % may be the effect or the level left; how it was run: as §1
MCF7 [51] = assay: Increase in endogenous ceramide level in human MCF7 cells at >25 uM after 24 hrs; type: functional, cell-based; how it was run: as §2
MCF7 [52] = assay: Decrease in endogenous sphingosine level in human MCF7 cells at >2.5 uM after 24 hrs; type: functional, cell-based; how it was run: as §1

CCCCCCCCCCCCCCN[C@H](C)[C@@H](O)c1ccccc1.Cl
Activity (MCF7 [1]): Active | Activity (MCF7 [2]): Active | Activity (MCF7 [3]): Active | Activity (MCF7 [4]): 330% | Activity (MCF7 [5]): 260% | Activity (MCF7 [6]): Active | Activity (MCF7 [7]): 25% | Activity (MCF7 [8]): Active | Activity (MCF7 [9]): Active | Activity (MCF7 [10]): Active | Activity (MCF7 [11]): Active | Activity (MCF7 [12]): inactive | Activity (MCF7 [13]): inactive | Activity (MCF7 [14]): 180% | Activity (MCF7 [15]): 80% | Activity (MCF7 [16]): 430%

CCCCCCCCCCCCNC(=O)N[C@H](CO)[C@H](O)c1ccc([N+](=O)[O-])cc1
Activity (MCF7 [17]): 90% | Activity (MCF7 [18]): 45% | Activity (MCF7 [19]): 170% | Activity (MCF7 [20]): 80% | Activity (MCF7 [21]): 80% | Activity (MCF7 [22]): Active | Activity (MCF7 [23]): Active | Activity (MCF7 [24]): Active | Activity (MCF7 [25]): Active | Activity (MCF7 [26]): Active | Activity (MCF7 [27]): Active | Activity (MCF7 [28]): Active | Activity (MCF7 [29]): Active | Activity (MCF7 [30]): Active | Activity (MCF7 [31]): Active | Activity (MCF7 [32]): Active | Activity (MCF7 [33]): Active | Activity (MCF7 [34]): Active | Activity (MCF7 [35]): 80%

CCCCCCCCCCCCCC(=O)N[C@H](CO)[C@H](O)c1ccc([N+](=O)[O-])cc1
Activity (MCF7 [36]): 380% | Activity (MCF7 [18]): 50% | Activity (MCF7 [37]): Active | Activity (MCF7 [19]): 300% | Activity (MCF7 [38]): 80% | Activity (MCF7 [39]): 340% | Activity (MCF7 [40]): 120% | Activity (MCF7 [5]): Active | Activity (MCF7 [33]): Active | Activity (MCF7 [41]): 220% | Activity (MCF7 [16]): 120% | Activity (MCF7 [42]): 80%

CCCCCCCCCCCCCC(=O)N[C@@H](C)[C@@H](O)c1ccccc1
Activity (MCF7 [43]): inactive | Activity (MCF7 [44]): inactive

CCCCCCCCCCCCCC(=O)N[C@H](C)[C@@H](O)c1ccccc1
Activity (MCF7 [45]): Active | Activity (MCF7 [46]): Active | Activity (MCF7 [47]): Active | Activity (MCF7 [48]): Active | Activity (MCF7 [49]): Active | Activity (MCF7 [50]): 30% | Activity (MCF7 [38]): 30% | Activity (MCF7 [51]): Active | Activity (MCF7 [52]): Active | Activity (MCF7 [42]): 30%
